Laboratory results from PubChem BioAssay.
Activity calls are given as the source filed them.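 The calls were made as follows, unless noted: active = viability at or below 30% in both replicate assays; inconclusive = viability at or below 30% in just one of the two assays; inactive = the rest.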

Assays:
[1] = reducers of endogenous Her2 protein level, primary screen, SKBR3 breast tumor cells, AlphaScreen, ATP viability (AID 461;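 active = Her2 level under about 52% in both replicate screens, with viability over 70% of control, limit read from the data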;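 as to Her2 level: lower value means less Her2 protein in the cells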;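 as to viability: percent of carrier control wells set as 100% viability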); conditions: 18-24 h, measured here: SKBR3 viability, ATP luminescence, at 10 µM
[2] = biological target: Receptor tyrosine-protein kinase erbB-2 (Homo sapiens) (UniProt P04626); assay: as above; conditions: 18-24 h, at 10 µM, stronger effect = lower value
Receptor tyrosine-protein kinase erbB-2 (Homo sapiens), sequence (P04626 whole entry, looked up): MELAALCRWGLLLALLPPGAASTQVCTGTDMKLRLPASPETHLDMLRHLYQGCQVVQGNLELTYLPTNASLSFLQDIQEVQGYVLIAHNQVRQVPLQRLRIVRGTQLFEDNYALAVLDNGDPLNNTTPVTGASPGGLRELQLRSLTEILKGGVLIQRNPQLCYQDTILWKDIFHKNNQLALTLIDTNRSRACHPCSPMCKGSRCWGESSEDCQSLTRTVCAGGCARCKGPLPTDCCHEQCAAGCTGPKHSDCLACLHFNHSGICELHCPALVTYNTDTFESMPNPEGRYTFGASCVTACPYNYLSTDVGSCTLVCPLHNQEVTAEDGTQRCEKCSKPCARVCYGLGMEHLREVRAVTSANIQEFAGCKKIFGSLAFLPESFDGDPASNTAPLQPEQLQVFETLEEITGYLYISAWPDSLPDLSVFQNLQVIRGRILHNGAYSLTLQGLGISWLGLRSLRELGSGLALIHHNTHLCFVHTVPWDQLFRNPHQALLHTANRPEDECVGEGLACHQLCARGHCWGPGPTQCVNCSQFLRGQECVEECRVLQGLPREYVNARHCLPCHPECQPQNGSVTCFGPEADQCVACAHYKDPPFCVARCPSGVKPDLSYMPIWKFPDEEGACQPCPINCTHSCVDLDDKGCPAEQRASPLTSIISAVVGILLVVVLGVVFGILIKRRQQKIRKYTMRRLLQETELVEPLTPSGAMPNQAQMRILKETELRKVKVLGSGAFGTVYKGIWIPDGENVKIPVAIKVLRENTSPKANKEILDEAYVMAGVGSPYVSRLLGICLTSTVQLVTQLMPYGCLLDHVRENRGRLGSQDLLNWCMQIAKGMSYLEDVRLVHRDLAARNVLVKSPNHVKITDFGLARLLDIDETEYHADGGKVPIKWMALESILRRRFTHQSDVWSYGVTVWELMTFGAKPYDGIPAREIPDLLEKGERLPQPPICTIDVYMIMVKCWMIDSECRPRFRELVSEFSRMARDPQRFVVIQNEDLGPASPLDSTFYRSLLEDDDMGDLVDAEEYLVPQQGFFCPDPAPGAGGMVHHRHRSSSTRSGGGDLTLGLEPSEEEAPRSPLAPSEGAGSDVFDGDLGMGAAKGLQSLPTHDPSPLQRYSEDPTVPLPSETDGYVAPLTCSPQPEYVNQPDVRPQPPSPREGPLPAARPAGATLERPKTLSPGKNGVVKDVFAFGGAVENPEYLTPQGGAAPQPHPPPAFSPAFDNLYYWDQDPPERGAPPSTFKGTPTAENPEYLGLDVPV

[3] = SK-BR-3 cell growth inhibitors, pilot screen, 24 h, human (AID 572;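 active = viability at or below 10% of carrier control in both of two separate runs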;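 also: compound exposure lasted between 18 and 24 h rather than exactly 24 h; 100% = carrier-treated control wells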); conditions: SK-BR-3 viability, CellTiter-Glo luminescence, at 10 µM, stronger effect = lower value
[4] = HUVEC growth inhibition – cell-based, human, primary screen (AID 575); conditions: HUVEC proliferation, CellTiter-Glo luminescence, 72 h; at 10 µM; stronger effect = lower value;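 also: 100% = median of untreated cell wells with 0.1% DMSO on each plate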
Procedure, shortened: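 Test system: primary human umbilical vein endothelial cells. Quantity: 1250 cells/well. Compound: single 10 µM dose, 0.1% DMSO, from 5x medium stock. Timing: 72 h treatment at 37 °C. Detection: ATP-based CellTiter-Glo luminescent read. Benchmarks: vehicle and MePR control wells. Format: 384-well plates coated with collagen.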

[5] = growth inhibitors of H69AR lung tumor, primary screen, human, duplicate replicates (AID 580;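 active = viability at or under a set limit in both replicates, limit being median viability minus 3 SD, cut at about 48% in these data, passing the limit was not always enough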;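 also: 100% = mean luminescence of untreated wells and 0% = no signal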); conditions: H69AR lung tumor cells viability, ATP luminescence, 72 h; at 10 µM; stronger effect = lower value
[6] = reversal of MRP1-mediated doxorubicin resistance, pilot screen, H69AR cells, doxorubicin co-treatment (AID 601;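 active = viability loss from added drug above about 55%, and viability with drug at most 40%, in both replicates, limit read from the data, passing the limit was not always enough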); conditions: CellTiter-Glo, 72 h, at 10 µM; for differential viability (reversal): stronger effect = higher value
[7] = 384-well plate pilot, post-Golgi transport modulator project, inhibition of yeast transport mutant growth (AID 636; in the data active = inhibition above about 31%); conditions: absorbance 615 nm, about 18 h, stronger effect = higher value
[8] = growth suppression of yeast trafficking mutant, preliminary HTS, modulators of trafficking downstream of Golgi apparatus project, 1536-format plate, OD 615 nm (AID 637; in the data active = inhibition above about 30%); conditions: yeast transport mutant growth, absorbance 615 nm, 18 h; stronger effect = higher value
[9] = H69AR cells + 2 uM doxorubicin, measured here: viability with 2 uM doxorubicin, stronger effect = lower value
[10] = H69AR cells, compound alone cytotoxicity

| SMILES | viability [1] | Her2 level [2] | viability [3] | viability [4] | viability [5] | differential viability (reversal) ([6]; H69AR cells + 2 uM doxorubicin) | viability [6, 9] | viability [6, 10] | inhibition [7] | inhibition [8] |
| --- | --- | --- | --- | --- | --- | --- | --- | --- | --- | --- |
| CCOC(=O)c1cccc(NC(=O)CSc2nnc(-c3cccnc3)n2CC)c1 | 88.5% | 95% (inactive) | 88.5% (inactive) | 101% (inactive) | 109% (inactive) | 13.3% (inactive) | 95.2% | 109% | -4.67% (inactive) | 0% (inactive) |
| CCCNC(=O)Nc1ccccc1C(=O)Nc1ccc(OC)cc1 | 85% | 81% (inactive) | 85% (inactive) | 85.7% (inactive) | 94.6% (inactive) | -9.12% (inactive) | 104% | 94.6% | -4.46% (inactive) | -2.3% (inactive) |
| O=C(NC1CCCc2ccccc21)C1CCN(S(=O)(=O)c2cnc[nH]2)CC1 (stereo not given) | 104% | 100% (inactive) | 104% (inactive) | 102% (inactive) | 94.8% (inactive) | -11.3% (inactive) | 106% | 94.8% | -0.79% (inactive) | -3.87% (inactive) |
| CCC1C(=O)n2nc(-c3ccccc3)cc2N=C1C (stereo not given) | 106% | 66.5% (inactive) | 106% (inactive) | 86.9% (inactive) | 99% (inactive) | 8.73% (inactive) | 90.2% | 99% | -0.39% (inactive) | -3.17% (inactive) |
| CCOC(=O)c1sc2nc(C)cc(C)c2c1N | 105% | 95% (inactive) | 105% (inactive) | 110% (inactive) | 98.4% (inactive) | 15.6% (inactive) | 82.8% | 98.4% | -5.07% (inactive) | 4.52% (inactive) |
| COc1ccc(N2CCN(CCCNC(=O)C3CCCN(S(=O)(=O)c4cnc[nH]4)C3)CC2)cc1 (stereo not given) | 95.5% | 102% (inactive) | 95.5% (inactive) | 93.4% (inactive) | 103% (inactive) | 14% (inactive) | 89% | 103% | -4% (inactive) | -4.26% (inactive) |
| O=S(=O)(c1ccc(S(=O)(=O)N2CCN3CCCC3C2)cc1)N1CCCC1 (stereo not given) | 80.5% | 90.5% (inactive) | 80.5% (inactive) | 104% (inactive) | 98.9% (inactive) | 16.1% (inactive) | 82.8% | 98.9% | -0.77% (inactive) | 0.17% (inactive) |
| COc1ccccc1-c1nnc2sc(-c3ccc(N(C)C)cc3)nn12 | 79.5% | 64% (inactive) | 79.5% (inactive) | 34.5% (inactive) | 23.9% (active) | -15.2% (inactive) | 39.1% | 23.9% | -1.05% (inactive) | 1.09% (inactive) |
| O=C(CN1C(=O)C2C3C=CC(C3)C2C1=O)NCc1ccc2c(c1)OCO2 (stereo not given) | 102% | 109% (inactive) | 102% (inactive) | 97.9% (inactive) | 98.2% (inactive) | 8.13% (inactive) | 90.1% | 98.2% | -1.43% (inactive) | -7.78% (inactive) |
| O=C1Nc2ccccc2OC1CC(=O)N1CCCC1 (stereo not given) | 88.5% | 91.5% (inactive) | 88.5% (inactive) | 94.7% (inactive) | 102% (inactive) | 11.9% (inactive) | 90.5% | 102% | -2.53% (inactive) | 0.66% (inactive) |
| CCOC(=O)C1CCN(C(=O)c2ccc(OC)cc2OC)CC1 | 102% | 112% (inactive) | 102% (inactive) | 110% (inactive) | 106% (inactive) | 5.9% (inactive) | 100% | 106% | -6.13% (inactive) | 6.13% (inactive) |
| CCCN(Cc1cc2ccc(C)cc2[nH]c1=O)C(=O)c1cccnc1 | 87% | 93% (inactive) | 87% (inactive) | 89.3% (inactive) | 87.4% (inactive) | -2.29% (inactive) | 89.7% | 87.4% | 0% (inactive) | -3.28% (inactive) |
| COc1cc(C(=O)Nc2ccc(-n3cnnn3)c(C)c2)cc(OC)c1OC | 105% | 95.5% (inactive) | 105% (inactive) | 99.8% (inactive) | 74% (inactive) | -24.8% (inactive) | 98.8% | 74% | -2.08% (inactive) | -7.3% (inactive) |
| CCN(CC)S(=O)(=O)c1ccc2c(c1)nc(SCC(=O)NC1CC1)n2-c1ccccc1OC | 92.5% | 86.5% (inactive) | 92.5% (inactive) | 67.8% (inactive) | 91.3% (inactive) | 14.2% (inactive) | 77.1% | 91.3% | -5.81% (inactive) | 3.65% (inactive) |
| CN(c1ccccc1)S(=O)(=O)c1ccc(C(=O)OCC(=O)N2CCOCC2)cc1 | 106% | 85.5% (inactive) | 106% (inactive) | 106% (inactive) | 111% (inactive) | 21.5% (inactive) | 89.4% | 111% | -5.41% (inactive) | 3.17% (inactive) |
| O=C(Nc1ccccc1)c1ccc(NCC2CCCO2)c(S(=O)(=O)N2CCOCC2)c1 (stereo not given) | 87% | 95% (inactive) | 87% (inactive) | 102% (inactive) | 90% (inactive) | 4.29% (inactive) | 85.7% | 90% | -3.16% (inactive) | -5.87% (inactive) |

| SMILES | viability [1] | Her2 level [2] | viability [3] | viability [4] | viability [5] | differential viability (reversal) ([6]; H69AR cells + 2 uM doxorubicin) | viability [6, 9] | viability [6, 10] | inhibition [7] | inhibition [8] |
| --- | --- | --- | --- | --- | --- | --- | --- | --- | --- | --- |
| CCOC(=O)N1CCN(c2c(NCCN(C)Cc3ccccc3)c(=O)c2=O)CC1 | 98% | 95% (inactive) | 98% (inactive) | 84.3% (inactive) | 99% (inactive) | 6.12% (inactive) | 92.9% | 99% | 0.27% (inactive) | -2.3% (inactive) |
| Cc1cccc(NC(=O)COc2ccc(Br)cc2)n1 | 126% | 110% (inactive) | 126% (inactive) | 90.5% (inactive) | 99.4% (inactive) | 6.92% (inactive) | 92.4% | 99.4% | -5.19% (inactive) | 11% (inactive) |
| CCCCCc1c(O)nc(SCC(=O)NCC2CCCO2)[nH]c1=O (stereo not given) | 96% | 110% (inactive) | 96% (inactive) | 96.9% (inactive) | 105% (inactive) | 12.2% (inactive) | 93% | 105% | 0% (inactive) | -3.81% (inactive) |
| COc1ccc(OCCC(=O)NCc2ccccc2)cc1 | 103% | 105% (inactive) | 103% (inactive) | 95.7% (inactive) | 103% (inactive) | 19.8% (inactive) | 83.3% | 103% | -3.2% (inactive) | 2.9% (inactive) |
| CCOC(=O)C(CC)Sc1nc2c(c(=O)[nH]c(=O)n2C)n1C/C=C(/C)Cl (stereo not given) | 97.5% | 83% (inactive) | 97.5% (inactive) | 89.9% (inactive) | 84.9% (inactive) | 20.7% (inactive) | 64.2% | 84.9% | -6.27% (inactive) | 3.93% (inactive) |
| COc1cc(-c2noc(-c3cccc(Cl)c3)n2)cc(OC)c1OC | 92.5% | 86% (inactive) | 92.5% (inactive) | 68% (inactive) | 80.5% (inactive) | -10.1% (inactive) | 90.6% | 80.5% | -5.73% (inactive) | 0.97% (inactive) |
| CCN1C(=O)NC(c2cc(Br)ccc2OC)C(C(=O)OC)=C1C (stereo not given) | 104% | 114% (inactive) | 104% (inactive) | 104% (inactive) | 95.3% (inactive) | -2.65% (inactive) | 98% | 95.3% | -2.63% (inactive) | -8.1% (inactive) |
| COc1ccc(CCNC(=O)C2CCN(C(=O)N(C)C)CC2)cc1OC | 86.5% | 117% (inactive) | 86.5% (inactive) | 108% (inactive) | 92.8% (inactive) | 1.61% (inactive) | 91.2% | 92.8% | -2.05% (inactive) | -4.67% (inactive) |
| Cc1nnc2ccc(N3CCN(c4cccc(C(F)(F)F)c4)CC3)nn12 | 97.5% | 77.5% (inactive) | 97.5% (inactive) | 75% (inactive) | 80.3% (inactive) | 18.7% (inactive) | 61.6% | 80.3% | -0.53% (inactive) | -1.15% (inactive) |
| COC(=O)CSc1nc2ncc(Cl)cc2[nH]1 | 101% | 92.5% (inactive) | 101% (inactive) | 89.3% (inactive) | 89.8% (inactive) | 1.08% (inactive) | 88.7% | 89.8% | -5.06% (inactive) | 1.15% (inactive) |
| CC(C)CNC(=O)c1c(N)n(/N=C/c2ccccn2)c2nc3ccccc3nc12 | 88.5% | 92.5% (inactive) | 88.5% (inactive) | 80.4% (inactive) | 83.9% (inactive) | 2.92% (inactive) | 81% | 83.9% | -4.67% (inactive) | -1.48% (inactive) |
| COC(=O)C1=C(C)OC(N)=C(C#N)C1c1ccccc1 (stereo not given) | 94.5% | 77% (inactive) | 94.5% (inactive) | 102% (inactive) | 94% (inactive) | 12.1% (inactive) | 82% | 94% | -1.18% (inactive) | -9.82% (inactive) |
| COc1ccc(N(CC(=O)NC2CCCC2)C(=O)Cn2nnc(-c3ccc(C)cc3)n2)cc1 | 79% | 99.5% (inactive) | 79% (inactive) | 95.5% (inactive) | 89.1% (inactive) | -4.01% (inactive) | 93.1% | 89.1% | 2.76% (inactive) | -7.58% (inactive) |
| COC(=O)c1[nH]c2ccc(F)cc2c1NS(=O)(=O)c1ccc(OC)cc1OC | 79% | 75% (inactive) | 79% (inactive) | 88.5% (inactive) | 84.4% (inactive) | -15.5% (inactive) | 99.9% | 84.4% | -6.76% (inactive) | 4.92% (inactive) |
| O=C(c1cccnc1NCc1ccccc1)N1CCOCC1 | 77.5% | 126% (inactive) | 77.5% (inactive) | 86.4% (inactive) | 93.8% (inactive) | 0.76% (inactive) | 93% | 93.8% | 1.08% (inactive) | 23.2% (inactive) |
